This sample holds only a part of the variants without activity.
B1: tRNA (parent)
chain: GUUCCGUUGGCGUAAUGGUAACGCGUCUCCCUCCUAAGGAGAAGACUGCGGGUUCGAGUCCCGUACGGAACG

Variants of: B1
Assay: yeast fitness relative to wild type (ratio to wild type); higher = fitter; tRNA-Arg(CCU), competitive growth, 37 C, YPD
Summary of the method: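 A pool of Saccharomyces cerevisiae strains, each with a tRNA-Arg(CCU) gene variant at the native genomic locus, was competed in YPD at 37°C for 24 hours across six parallel replicates. The variants had been chemically synthesised at a 3% per-site mutation rate over 69 sites, and gene amplicons before and after competition were read by 100-nucleotide paired-end sequencing. Darwinian fitness relative to wild type rested on changes in genotype frequencies. Genotypes required ≥ 100 starting reads, and estimates < 0.5 were set to 0.5.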

| Variant | yeast fitness |
| --- | --- |
| U8A C11U A20G G25C G39C | ≤ 0.5 |
| U8A C11U A21C A69C | ≤ 0.5 |
| U8A C11U A21C G56C G68C | ≤ 0.5 |
| U8A C11U A43U C61A A65U | ≤ 0.5 |
| U8A C11U A70C | 0.622 |
| U8A C11U C46U G68A | ≤ 0.5 |
| U8A C11U G25A C33A A40U A69U | ≤ 0.5 |
| U8A C11U G25A C33A A40U C61A C62U | ≤ 0.5 |
| U8A C11U G25C G39C C55U | ≤ 0.5 |
| U8A C22G A43U G52A U54C G56U U64C | ≤ 0.5 |
| U8A C22G G25A C27A C33U A57C G68C | ≤ 0.5 |
| U8A C22G G25A C27A C33U C49G | 0.642 |
| U8A C22G G25A C27A C33U C49G A65C | 0.608 |
| U8A C22G U35C A70G | ≤ 0.5 |
| U8A C22U | 0.634 |
| U8A C22U A36G A40C U47A | ≤ 0.5 |
| U8A C22U A36U C49G A69C | 0.631 |
| U8A C22U C34G A36U A57G A65C | ≤ 0.5 |
| U8A C22U C49U A69C A70C | 0.545 |
| U8A C22U U35C | ≤ 0.5 |
| U8A C22U U59A | ≤ 0.5 |
| U8A C24A C30U G48C | ≤ 0.5 |
| U8A C24A G52C | ≤ 0.5 |
| U8A C24A U28A G58A | 0.584 |

| Variant | yeast fitness |
| --- | --- |
| U8A C24A U28C | ≤ 0.5 |
| U8A C24A U28C G68U | 0.531 |
| U8A C24G U26A G50A | ≤ 0.5 |
| U8A C24U | 0.834 |
| U8A C24U A40U A42C A65C A69C | ≤ 0.5 |
| U8A C24U A40U A42G A45U | ≤ 0.5 |
| U8A C24U U28C A40C | ≤ 0.5 |
| U8A C27A | 0.625 |
| U8A C27A C49U A69U | ≤ 0.5 |
| U8A C27A U47C | 0.558 |
| U8A C27G A42U | ≤ 0.5 |
| U8A C27U A40G C49U C55G | 0.554 |
| U8A C27U A40G C55U A57U | ≤ 0.5 |
| U8A C27U A42G | ≤ 0.5 |
| U8A C27U A42G C62G G68A | ≤ 0.5 |
| U8A C29A G39A | ≤ 0.5 |
| U8A C29A U47C | ≤ 0.5 |
| U8A C29G A40G A70G | ≤ 0.5 |
| U8A C29G A65G C66G | 0.57 |
| U8A C29G C60U G67A A69U | ≤ 0.5 |
| U8A C29G C62G | 0.576 |
| U8A C29G U32C | ≤ 0.5 |
| U8A C29U | 0.692 |
| U8A C29U C30G | ≤ 0.5 |

| Variant | yeast fitness |
| --- | --- |
| U8A C29U C62U A70U | ≤ 0.5 |
| U8A C29U G51C A57G | ≤ 0.5 |
| U8A C29U G51C C55U | 0.526 |
| U8A C29U G51C G67A | 0.536 |
| U8A C30A | 0.604 |
| U8A C30G C46A G63A G67A | ≤ 0.5 |
| U8A C30G C61A | ≤ 0.5 |
| U8A C30G C62U G67C | 0.546 |
| U8A C30U A40U G52C | ≤ 0.5 |
| U8A C30U A42G A57C | ≤ 0.5 |
| U8A C30U C46A U54A A57G | ≤ 0.5 |
| U8A C30U G58C | ≤ 0.5 |
| U8A C31A C61U | ≤ 0.5 |
| U8A C31G A65U | ≤ 0.5 |
| U8A C31U | 0.631 |
| U8A C31U G58A C61G C66U | ≤ 0.5 |
| U8A C31U U59A | ≤ 0.5 |
| U8A C33A A40C | ≤ 0.5 |
| U8A C33A A40G | ≤ 0.5 |
| U8A C33U | ≤ 0.5 |
| U8A C33U A36U A70G | ≤ 0.5 |
| U8A C33U A65G | ≤ 0.5 |
| U8A C33U A65U | 0.502 |
| U8A C33U C66A | ≤ 0.5 |

| Variant | yeast fitness |
| --- | --- |
| U8A C34A A45C A65C | 0.718 |
| U8A C34U A36G A45U U64A | ≤ 0.5 |
| U8A C34U A43U U59C | 0.619 |
| U8A C34U A65U | ≤ 0.5 |
| U8A C34U C61A | ≤ 0.5 |
| U8A C46A | 0.657 |
| U8A C46A U54C | 0.666 |
| U8A C49U | 0.779 |
| U8A C55G | ≤ 0.5 |
| U8A C55U | ≤ 0.5 |
| U8A C60G G67A | ≤ 0.5 |
| U8A C60U | 0.551 |
| U8A C61A G67A | 0.528 |
| U8A C61U | 0.718 |
| U8A C61U G63C A65G | ≤ 0.5 |
| U8A C66G | 0.582 |
| U8A C66U | 0.775 |
| U8A G9A A21C | ≤ 0.5 |
| U8A G9A C24G A69G | ≤ 0.5 |
| U8A G9A C24U U53C C60G | ≤ 0.5 |
| U8A G9A U19G C24G | 0.551 |
| U8A G9C A15G U54A | ≤ 0.5 |
| U8A G9C A57C | 0.701 |
| U8A G10A G38C | ≤ 0.5 |

| Variant | yeast fitness |
| --- | --- |
| U8A G10A G67C A69U | ≤ 0.5 |
| U8A G10A U13C A14U C27G U47C C62A | ≤ 0.5 |
| U8A G10C C27A G48A | ≤ 0.5 |
| U8A G10C C34U C61U U64G | ≤ 0.5 |
| U8A G10C G12C C34G C61G | ≤ 0.5 |
| U8A G10C G12C C34G G67U | ≤ 0.5 |
| U8A G12A A14C G67U | 0.65 |
| U8A G12A A20C | ≤ 0.5 |
| U8A G12A A21G C62U | 0.697 |
| U8A G12A A45C | ≤ 0.5 |
| U8A G12A C33U A37G C62A | ≤ 0.5 |
| U8A G12A C62A | 0.53 |
| U8A G12C G17A C29U G38A G44C G50A | ≤ 0.5 |
| U8A G12C G17A C33U A40G G41C | ≤ 0.5 |
| U8A G17A C24U A69C | 0.693 |
| U8A G17A U26C C29G U35A A42G A69U | ≤ 0.5 |
| U8A G17A U32A A43G | ≤ 0.5 |
| U8A G18A A69C | ≤ 0.5 |
| U8A G18A C27U C31A | ≤ 0.5 |
| U8A G18A C30A U32A U35G C55U G67A | ≤ 0.5 |
| U8A G18A C30A U32A U35G G56A C60A C62G C66A | ≤ 0.5 |
| U8A G18A C30A U32A U35G G67A | 0.527 |
| U8A G18A C30G A40C U47C | ≤ 0.5 |
| U8A G18A C30G U32A U35G G67A | ≤ 0.5 |

| Variant | yeast fitness |
| --- | --- |
| U8A G18A G25A C33U G51A G56A C66U | ≤ 0.5 |
| U8A G18A G52A U59A G67C | ≤ 0.5 |
| U8A G18A U47G U54A | ≤ 0.5 |
| U8A G18C | ≤ 0.5 |
| U8A G18C A36U C66U | 0.505 |
| U8A G18C C24A C27U U32C U54G C55U | ≤ 0.5 |
| U8A G18C C24A U26A U32C | ≤ 0.5 |
| U8A G18C C27U C46A G50A C62U | ≤ 0.5 |
| U8A G18C C27U G51C C55A C62U A65U G68A A69U | ≤ 0.5 |
| U8A G18C C66U | ≤ 0.5 |
| U8A G18C G25C A45U C49G | ≤ 0.5 |
| U8A G18C G25C C60U C61A | ≤ 0.5 |
| U8A G18C G25C C60U U64A | ≤ 0.5 |
| U8A G18C U19C A20C A36G U64A G67C | ≤ 0.5 |
| U8A G23A A36G | ≤ 0.5 |
| U8A G23A C30G A65U | 0.55 |
| U8A G23A C30U U35C | ≤ 0.5 |
| U8A G23A U32G C60U U64G A69C | ≤ 0.5 |
| U8A G23C | ≤ 0.5 |
| U8A G23C G56A | 0.539 |
| U8A G23C G56U A65U | ≤ 0.5 |
| U8A G25A C33G A42G G50A | ≤ 0.5 |
| U8A G25A G48C C62A | ≤ 0.5 |
| U8A G25C C31G | ≤ 0.5 |

| Variant | yeast fitness |
| --- | --- |
| U8A G38A G48C G67A | 0.69 |
| U8A G38A U54A | ≤ 0.5 |
| U8A G38C | 0.647 |
| U8A G39C | 0.555 |
| U8A G39C A43G | 0.605 |
| U8A G39C A65G | ≤ 0.5 |
| U8A G41C C62U A65U | ≤ 0.5 |
| U8A G44A | 0.644 |
| U8A G44A C60U G67C | 0.576 |
| U8A G44C | 0.788 |
| U8A G44C A57U C62U | ≤ 0.5 |
| U8A G44C C62U | ≤ 0.5 |
| U8A G44C C66U | ≤ 0.5 |
| U8A G48C A70G | ≤ 0.5 |
| U8A G50A A69U | 0.589 |
| U8A G51C | 0.534 |
| U8A G52A G56U | ≤ 0.5 |
| U8A G56A | 0.701 |
| U8A G56A G67C | ≤ 0.5 |
| U8A G56U G67A A70C | ≤ 0.5 |
| U8A G58A G67U | 0.618 |
| U8A G58C | 0.764 |
| U8A G63A | 0.597 |

— the RNAGym collection of RNA variant scans (doi:10.1126/science.aae0568)
